# Calls of active or inactive are those of the source. No cut-off for these calls is given here.
# Biological target: T1, Peroxisome proliferator-activated receptor gamma (Homo sapiens) (UniProt P37231)
# T1 sequence (whole entry): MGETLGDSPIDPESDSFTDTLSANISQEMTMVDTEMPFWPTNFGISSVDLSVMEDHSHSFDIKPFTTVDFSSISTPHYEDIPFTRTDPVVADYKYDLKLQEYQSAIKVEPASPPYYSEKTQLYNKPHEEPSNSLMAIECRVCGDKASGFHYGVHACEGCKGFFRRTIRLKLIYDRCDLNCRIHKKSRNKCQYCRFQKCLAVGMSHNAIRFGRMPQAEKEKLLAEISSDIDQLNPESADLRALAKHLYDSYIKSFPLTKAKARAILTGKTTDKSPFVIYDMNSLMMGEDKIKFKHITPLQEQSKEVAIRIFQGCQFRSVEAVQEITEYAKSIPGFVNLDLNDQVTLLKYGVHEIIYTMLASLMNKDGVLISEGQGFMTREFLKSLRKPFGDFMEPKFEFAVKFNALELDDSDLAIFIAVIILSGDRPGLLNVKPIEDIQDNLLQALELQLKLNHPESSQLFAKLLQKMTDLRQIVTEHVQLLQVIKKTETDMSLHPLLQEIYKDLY
# Assay: Binding affinity to human recombinant […] expressed in african green monkey CV1 cells coexpressing GAL4-luc reporter by microplate scintillation counter
# Assay type: cell-based
# Settings: CV-1
# Outline: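 GAL4-PPAR-γ chimera reporter assay in CV-1 monkey kidney cells seeded at 6 × 10³ cells/well in DMEM with 10% FBS and ascorbic acid, 37 °C, 5% CO2, 24 h. Cells transfected with pM-hPPAR-γ and p4×UASg-tk-luc, then 24 h later given DMEM with 10% charcoal-treated FBS plus sample (2 or 10 μg/mL; final DMSO 0.1%) for 24 h. Luciferase luminescence expressed relative to DMSO control; n = 4.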
row,SMILES,Activity
1,CC(C)=CCc1c(O)cc(O)c2c(=O)c(-c3ccc(O)c(O)c3)coc12,Active
2,CC1(C)C=Cc2c(ccc(-c3coc4cc(O)ccc4c3=O)c2O)O1,Active
3,COc1ccc([C@@H]2COc3cc(O)ccc3C2)c(O)c1O,Active
4,CC1(C)C=Cc2c(ccc3c2OC[C@@H](c2cc(C=O)c(O)cc2O)C3)O1,Active
5,CC(C)=CCc1cc([C@H]2Oc3cc(O)ccc3C(=O)[C@@H]2O)ccc1O,Active
6,CC(C)=CCc1cc([C@@H]2CC(=O)c3ccc(O)c(CC=C(C)C)c3O2)ccc1O,Active
7,CC(C)=CCc1cc([C@@H]2CC(=O)c3ccc4c(c3O2)C=CC(C)(C)O4)ccc1O,Active
8,COc1cc(O)ccc1/C=C/C(=O)c1ccc(O)cc1,Active
9,CC(C)=CCc1cc2c(=O)cc(-c3ccc(O)cc3)oc2cc1O,Active
10,CC1(C)C=Cc2c(ccc3cc(-c4ccc(O)cc4O)c(=O)oc23)O1,Active
11,CC(C)=CCc1c(O)ccc([C@@H]2COc3c(ccc(O)c3CC=C(C)C)C2)c1O,Active
12,CC1(C)C=Cc2c(ccc3c2OC[C@H]2c4ccc(O)cc4O[C@@H]32)O1,Active
